Only some compounds are listed: those with a hit (about 1.3% of all), similar ones and a draw of the others.
T cell HTS: T cell immune modulation candidate. 2C CD8+ T cell-vesicle binding, flow cytometry; hits give low values. response (vesicle binding), % at 7 µM. 0.068% of 330,000 active. AID 2052;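 active = response, share of CD8 T cells binding vesicles, and their 90th percentile fluorescence all below set limits, cut at about 80% in these data, passing the limit was not always enough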;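 note: values below 100% mean blocked vesicle binding to the CD8+ T cells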
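incubation = binding step 1.5 h, 37 °C, antibody labelling 20 min, ice | test system = 2C mouse CD8+ T cells | read-out basis = percent CD8+ FL2 mean versus row control | controls = Peptide-free naked vesicles (low) and QL9 vesicles with 0.7% DMSO vehicle (high) | detection = flow cytometry of vesicle-bound cells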
EBV gp42 block: inhibitors of Epstein-Barr virus glycoprotein 42; Fluorescence polarization binding assay, mP read-out; 0.42% of 220,000 active; inhibition, % (tested at 21.74 µM); in the data active = inhibition above about 50%
Target sequence (Q1HVG2 whole entry, looked up): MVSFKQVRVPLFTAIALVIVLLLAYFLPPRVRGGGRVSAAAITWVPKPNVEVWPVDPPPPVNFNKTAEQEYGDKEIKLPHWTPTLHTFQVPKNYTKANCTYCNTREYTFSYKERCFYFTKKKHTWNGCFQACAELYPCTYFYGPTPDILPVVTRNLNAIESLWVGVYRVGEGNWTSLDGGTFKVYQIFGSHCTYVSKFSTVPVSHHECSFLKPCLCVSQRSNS
GRK2 inh: blocks RNA aptamer binding to human GRK2; inhibition of aptamer binding, % at 10 µM; bead flow cytometry, FAM-aptamer displacement from GRK2; AID 488847; 0.59% of 330,000 active; P25098;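 active = inhibition of aptamer binding above 40%, roughly 3 SD of noise, on plates passing a quality check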;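 note: median bead fluorescence of bound FAM aptamer so fluorescent compounds give negative values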
Keap1-Nrf2 PPI: Keap1-Nrf2 (human) interaction inhibition; Q14145; Keap1 Kelch-Nrf2 peptide fluorescence polarization, 1536-well; inhibition, % at 9.4 µM; 0.15% of 340,000 active; in the data active = inhibition above about 12%; inconclusive = no clear call, values can overlap the other calls; inactive = below about 7.3%;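 note: human Keap1 Kelch domain with fluorescein labeled Nrf2 9mer peptide probe; 0% = neutral control wells and 100% = peptide positive control; higher means more block of Keap1 binding to Nrf2 peptide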
LANA DNA inh: inhibitors of KSHV LANA C-terminal domain DNA binding. AID 504423. 0.078% of 340,000 active. MBP-C-LANA/FAM-LBS DNA binding, fluorescence polarization. inhibition, % at 9 µM;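 active = highest replicate inhibition at or above 60% at 9 µM, even if other replicates fall short; inactive = all replicates below 60% inhibition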;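 note: 0% = neutral control wells and 100% = 4 µM acridine orange control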
MEX-5 binding: C. elegans MEX-5 TCR-2 RNA binding activity | activity score (negative = inhibition of binding), % at 10 µM | 0.38% of 300,000 active | AID 1832 | MEX-5/FITC-TCR2 RNA binding, fluorescence polarization; hits give low values;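 active = inhibition past about -25% in most replicates, and total fluorescence under double the plate's negative control median, limit read from the data; inconclusive = replicates evenly split on the limit, or fluorescence at least double controls; inactive = too little inhibition in most replicates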;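 note: 0% = DMSO and -100% = 5 µM competing unlabeled TCR2 RNA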
The depositor's hits bear a star; i = inactive; ? = inconclusive; nt = no result given.

SMILES	T cell HTS	EBV gp42 block	GRK2 inh	Keap1-Nrf2 PPI	LANA DNA inh	MEX-5 binding
CC1=C(C(N)=O)C(c2ccc(Br)cc2)n2nc(CCCO)nc2N1 (stereo unspecified)	377.1	nt	0.0	-2.4	1.8	-0.5
CCCS(=O)(=O)c1ncc(Cl)c(C(=O)Nc2ccc(S(=O)(=O)Nc3ncccn3)cc2)n1	275.1	nt	0.0	42.1*	-0.1	-2.6
Cn1c(=O)c(NC2CCCCC2)c2c3c(cccc31)C(=O)c1ccccc1-2	nt	139.3*	nt	53.5*	64.3	nt
CCCCNC(=S)Nc1cccc(S(=O)(=O)NC2=NCCC2)c1	626.4	nt	1.0	-3.2	0.0	0.0
COc1ccc(C(=O)N=c2c(C#N)cc3c(=O)n4cccc(C)c4nc3n2Cc2ccco2)cc1	nt	22.5	nt	nt	nt	-40.5*
C1=C(c2ccc(-c3ccccc3)cc2)Nc2ncnn2C1c1ccco1 (stereo unspecified)	nt	149.5*	nt	5.5	26.6	nt
Cc1ccc(/C=C2/C(=O)c3ccc(C(=O)O)cc3C2=O)o1	nt	-14.2	nt	4.4	20.8	-26.0*
OC(C#Cc1ccccn1)c1cccs1 (stereo unspecified)	346.7	1.2	2.0	-4.0	6.7	-34.8*
O=C(Nc1ccccc1Oc1ccccc1)c1cccs1	227.9	nt	1.0	-1.2	-0.5	-0.3
COC(=O)[C@@H](NC(=O)NC1CCN(Cc2ccccc2)CC1)C(C)C	150.6	7.5	0.0	-2.7	3.0	-4.6
O=C(O)CN1C(=O)/C(=C\c2cc(Br)ccc2OCc2ccc([N+](=O)[O-])cc2)SC1=S	115.5	nt	0.0	1.4	78.3*	-1.7
O=C1CC(/C=C/c2ccccc2)=Nc2ccccc2N1	714.0	2.7	3.0	-9.6	-2.2	1.3
COc1ccc(OC)c(CCNC(=O)Cn2cccc2C(=O)c2ccccc2C)c1	351.1	-16.7	2.0	1.7	0.0	-0.1
Cn1c(SCC(=O)NNC(=O)c2ccc(Cl)cc2)nnc1-c1cccnc1	389.5	-0.4	0.0	-2.3	-0.5	0.1
CC(=O)c1ccc(Nc2ccc(-c3ccccc3C)nn2)cc1	235.3	-12.1	0.0	-1.5	-0.6	0.8
CC(=O)c1csc(-c2cccc(-c3nc4ccc(Cl)cn4c3NC3CCCCC3)c2)c1	0.0*	nt	5.0	-3.6	0.1	-3.4
CC1CCc2cccc3c2N1c1cc(C#N)c(C#N)cc1O3 (stereo unspecified)	nt	115.5*	0.0	3.1	11.4	-0.8
CC(C)(O)CNC(=O)C(Cc1ccccc1)N1C(=O)c2ccccc2C1=O (stereo unspecified)	211.7	nt	0.0	3.6	-3.0	2.6
CC1=C(C#N)C(=O)OC(C)(C)C1	351.2	14.7	0.0	19.2*	33.8	-47.0*
COc1cc(/C=N/N2C(=O)CSC2=S)ccc1O	i	-17.9	2.0	-8.1	-3.8	-0.5
COC(CNC(=O)c1ccc2c3c(onc13)-c1ccccc1C2=O)OC	327.5	189.9*	5.0	100.6*	-2.0	?
COc1ccc(NC(=O)/C(C#N)=C\c2ccc(N3CCOCC3)o2)cc1	490.6	-317.2	0.0	-293.8	-44.8	?
CN1c2ccccc2C(O)=C(C(=S)Nc2ccc(Cl)cc2)S1(=O)=O	303.6	-8.7	61.0*	3.3	-2.7	-0.5
COc1ccc(N=Cc2nc(-c3ccccc3)oc2OC(=O)c2ccccc2)cc1	169.6	-14.8	2.0	1.1	0.4	-1.5
Cc1c2cccn2cc[n+]1C	77.6*	-35.5	2.0	-1.6	0.1	1.5
CC(C)[C@H](NS(=O)(=O)c1ccccc1)C(=O)OCC(=O)Nc1cccc(S(N)(=O)=O)c1	165.7	nt	71.0*	-5.8	-0.9	nt
Cc1cc2c(cc1S(=O)(=O)NCc1ccccc1)NC(=O)CO2	394.8	nt	2.0	2.9	-0.7	2.2
Cc1cc(C)n(CC(=O)n2nc(C)cc2C)n1	366.5	2.0	1.0	1.3	0.1	-0.1
COc1ccc(NS(=O)(=O)c2ccc(O)c(C(=O)OCC(=O)N3CC(C)OC(C)C3)c2)cc1 (stereo unspecified)	294.7	-3.4	1.0	-0.1	-0.4	-4.1

Source: PubChem (several laboratories)
